LYP act – LYP (human) phosphatase activation | 96,000 tested, 0.11% active | recombinant LYP, DiFMUP fluorescence; 0 = plate median, 100 = signal doubled | Q9Y2R2 | activation, % at 2 µM;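 active = activation at 2 µM above a set limit, the mean plus 5 SD, cut at about 37% in these data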
EphB4 ephrin blk – antagonists of human EphB4-ephrin-B2 interaction | P54760 | EphB4 LBD / TNYL-RAW-Alexa532 peptide, fluorescence polarization | inhibition, % at 7 µM | 97,000 tested, 0.15% active | AID 720;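 active = inhibition above the screen-wide mean inhibition plus 3 SD, cut at about 15% in these data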;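 note: 0% = DMSO wells and 100% = excess unlabeled TNYL-RAW peptide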
LYP inh 2 – LYP (human) phosphatase inhibition; Q9Y2R2; recombinant LYP catalytic domain, DiFMUP fluorescence; inhibition, % at 2 µM; 96,000 tested, 0.21% active; AID 640;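 active = inhibition at 2 µM at or above a set limit, the screen mean plus 3 SD, cut at about 24% in these data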;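 note: 0% = DMSO with enzyme and 100% = enzyme fully blocked by orthovanadate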
PLK1 inh – PLK1 (human) kinase inhibition | P53350 | recombinant PLK1 kinase, TR-FRET peptide phosphorylation | inhibition, % at 10 µM | 97,000 tested, 0.53% active;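 active = inhibition of 50% or more in the single-concentration screen; inactive = inhibition below 50%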;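 note: 0% = DMSO max control and 100% = H-89 dihydrochloride min control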
Rev-RRE block – inhibitors of HIV-1 Rev-RRE RNA interaction | P05866 | Rev peptide-RRE RNA binding, FRET | inhibition, % at 8 µM | 97,000 tested, 0.79% active | AID 704;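 active = inhibition above the screen-wide mean plus 3 SD, cut at about 35% in these data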;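 note: 0% = median DMSO wells and 100% = median Neomycin B control wells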
Target sequence (P05866 whole entry, looked up): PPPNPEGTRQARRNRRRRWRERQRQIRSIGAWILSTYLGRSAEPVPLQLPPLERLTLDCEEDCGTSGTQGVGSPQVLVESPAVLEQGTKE
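Test system – labelled RRE RNA duplex and labelled Rev peptide · Signal – fluorescein-to-Cy5 FRET, 480 nm excitation · Evaluation – % inhibition of FRET ratio versus controls · Benchmarks – DMSO low control, neomycin B high control · Incubation – 5 min RNA-compound premix plus 15 min binding step, 25 °C · Medium – HEPES pH 7.5 salt buffer with EDTA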
Plk1 PBD FP – blocks phosphopeptide binding to human Plk1 polo box domain. Plk1 PBD phosphopeptide binding, fluorescence polarization. 97,000 tested, 0.13% active. inhibition, %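 (tested at about 20 µM)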; in the data active = inhibition above about 34%, passing the limit was not always enough
An asterisk follows results filed as active; . = no result given; [ ] = remark or other dose. This is a sample that favours compounds with a hit; in the whole collection about 2% have one here.

SMILES	LYP act	EphB4 ephrin blk	LYP inh 2	PLK1 inh	Rev-RRE block	Plk1 PBD FP
O=C1CN(C(=O)COc2ccccc2)CCN1	.	4	.	61*	4	-4
O=c1c(/C=N/Nc2ccccc2)c(Sc2nnnn2-c2ccccc2)nc2ccccn12	-23	-1	24*	-27	73*[fluorescence artefact?]	-124
FC(F)(F)c1cccc(-n2cccc2/C=N/n2cnnc2)c1	-3	-5	0	-9	-1	0
Oc1sc(C=Nc2ccccc2)c2ccccc12	7	-1	-6	-11	120*[fluorescence artefact?]	-51
COc1cc(C(=O)NCCOc2cccc(C)c2)c(Br)c(OC)c1OC	13	-3	-8	2	4	24
Cc1ccc(-c2nnc(CSc3nnc(COc4cccc5ccccc45)n3-c3ccccc3)o2)cc1	-33	-4	33*	-13	-5	47*
O=C(O)CSc1nnc(-c2cccs2)n1-c1ccc(Cl)cc1	-10	5	6	-12	6	-11
O=c1cc2c(nn1Cc1ccccc1Cl)-c1ccccc1CC2	-1	-1	0	-10	15	4
CCC(C)C(NC(=O)C1CCC(C)CC1)C(=O)Nc1cc(OC)ccc1OC (stereo not given)	-4	-3	3	-1	5	-1
Cc1ccc(/C=C2\SC(=S)N(CCCC(=O)Nc3ccccn3)C2=O)cc1	-3	12	6	-13	5	-6
Cc1c(Br)c([N+](=O)[O-])nn1C(C)C(=O)N1CCCc2ccccc21 (stereo not given)	-12	1	14	-14	10	-3
C=CCOc1ccc(C2C(C(=O)c3cccs3)=C(O)C(=O)N2c2nnc(C)s2)cc1 (stereo not given)	6	3	-11	-15	102*[fluorescence artefact?]	-94
CCOC(=O)C1C(c2ccccc2)C(C(=O)OCC)C1c1ccccc1 (stereo not given)	2	4	-7	-7	2	1
O=C(Nc1ccc(F)c(F)c1)c1cccnc1	-6	2	5	-6	5	9
N#C/C(=C\c1ccc(N2CCOCC2)o1)c1ccccc1	3	-7	0	-16	78*	-33
CC(C)(C)C(=O)NCCCc1nc2ccccc2n1CCCOc1ccc(Cl)cc1	3	-1	2	-10	6	-14
CSc1nnc(C)c(/C=C/Nc2ccc(C)cc2)n1	-6	6	8	-7	110*[fluorescence artefact?]	-45
O=[N+]([O-])c1cccc(-c2nnn(C34CC5CC(CC(C5)C3)C4)n2)c1	-7	0	9	-2	12	-18
COc1ccc(C2C(C(=O)c3cccs3)=C(O)C(=O)N2c2nncs2)cc1 (stereo not given)	2	-9	-4	-1	102*[fluorescence artefact?]	-4
CCSc1c(C(=O)NC)ccc2c1C(=O)c1ccccc1C2=O	-6	-1	8	-14	1	15
COc1ccc(-c2cn3nc4c(nc3n2)CCCC4)cc1	-4	-8	6	14	98*[fluorescence artefact?]	-5
Cc1[nH]c2ccccc2c1C(=O)Cn1c(=O)oc2ccccc21	14	-8	-14	0	0	4
O=C(O)CCC(=O)Nc1ccc(-c2nnc(-c3ccco3)o2)cc1	.	-7	.	53*	5	12
CCN(CC)CCn1c2ccccc2c2cnc(N)c(C#N)c21	-1	-9	1	52*	3	-19
CC1CCCC(NC(=O)COC(=O)Cc2ccsc2)C1C (stereo not given)	-3	8	1	-11	-1	-24
SMILES	LYP act	EphB4 ephrin blk	LYP inh 2	PLK1 inh	Rev-RRE block	Plk1 PBD FP
COc1ccc(C(=O)n2nc(-c3ccco3)nc2N)cc1	-10	7	9	-9	4	-24
Cc1cccc(-n2nnc(C(=O)N3CCc4ccccc4C3)c2N)c1	5	2	-5	-1	13	18
CCC(C)(C)n1nnnc1CN1CCN(C(c2ccccc2)c2ccccc2)CC1	-13	3	13	-6	1	-13
Cc1onc(-c2ccccc2Cl)c1C(=O)Nc1ccccc1N1CCOCC1	0	0	1	-8	11	13
C/C(=N\NC(=O)c1ccc(Cl)cc1)c1ccc(Br)s1	10	-4	-6	-7	2	67*
Cc1cc(/C=C2\SC(=S)N(Cc3ccco3)C2=O)c(C)n1-c1cccnc1	-7	-9	11	-22	95*[fluorescence artefact?]	-153
O=C(OCC(=O)N1CCN(c2ccccc2)CC1)c1cccc(Cl)c1	1	9	1	-6	9	-12
CC(C)(C)CC(C)(C)NC(=S)Nc1ccc2nc(-c3ccccn3)c(-c3ccccn3)nc2c1	-13	-2	13	24	76*	-37
CSc1nsc(/C=C/Nc2ccc(Cl)cc2)c1C#N	-8	4	11	2	42*	6
CNc1ccc(Br)cc(C(=O)/C=C/c2cccc(OC)c2)c1=O	-16	12	12	-1	53*	0
Cc1cc(S(=O)(=O)Nc2ccccc2C(=O)O)ccc1Cl	3	-10	-6	-14	1	-1
CCCNc1cc(=O)n(C)c(=O)n1C	-26	-1	25*	-2	1	11
CCOC(=O)N1CCN(C(=O)CS(=O)Cc2nc(-c3ccc(C)cc3)oc2C)CC1 (stereo not given)	-13	-2	10	-13	6	4
CCc1cc(=O)oc2c(C)c(OCC(=O)N3CCCc4ccccc43)ccc12	-2	-4	4	6	4	-22
Cc1ccc2ccc(C(Nc3ccccn3)c3ccccc3)c(O)c2n1 (stereo not given)	-4	2	4	-8	9	-2
COc1ccc(N2CCN(C(=O)COc3ccccc3)CC2)cc1	-4	1	4	2	-3	-22
COc1ccccc1N1CCN(C(=O)CCn2c(=O)[nH]c3ccsc3c2=O)CC1	-1	0	-1	-2	5	-22
CCOC(=O)c1cnc(Nc2nc3ccccc3o2)nc1CN1CCN(C)CC1	-1	16*	5	-9	20	1
CC(C)(C)C(=O)c1sc2nc(-c3cccs3)cc(C(F)(F)F)c2c1N	11	-1	-10	-11	79*[fluorescence artefact?]	-22
CC(C)N(C(=O)CSc1nnc(NC(=O)c2cccs2)s1)C(C)C	8	4	-7	-7	9	-1
O=C(/C=C/c1ccccc1Cl)NC(=S)Nc1ccccc1C(=O)NC1CCCCC1	-13	1	15	-6	2	-7
CCOC(=O)C1=C(O)/C(=C/c2ccc(-c3ccccc3C(=O)O)o2)SC1=Nc1ccc(C)cc1	.	.	.	-9	.	.

Screening data deposited in PubChem BioAssay by several laboratories.
